The text below walks through data of ChEMBL document CHEMBL5360619.

Active and inactive are the calls of the source. The rule behind the calls is not given here.

Test [1] relates to Mycobacterium tuberculosis. The experiment in a line: Antimycobacterial activity against Mycobacterium tuberculosis Erdman harboring frameshift mutation in KatG at amino acid 6 assessed as reduction in colony forming units at […] incubated for 13 days (reference value: 9.07 x 10^9 CFU/mL). Conditions: dose 2.5 µg/ml; time 13 day. Format: functional.
Test [2] deals with Mycobacterium tuberculosis. The experiment in a line: Antimycobacterial activity against Mycobacterium tuberculosis Erdman harboring frameshift mutation in KatG at amino acid 6 assessed as reduction in colony forming units at 1 uM incubated for 13 days. In kind it is functional, organism-based. As to conditions: time 13.0 day. The essentials:
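katG frameshift mutant grown to log phase in Sauton's medium, diluted to 5 × 10^7 CFU/mL, given 1 μM compound (imidazole salt in DMSO); IMD/DMSO vehicle controls. Incubated rolling at 37 °C. After 13 days, serial dilutions plated on 7H11 agar with ADC for CFU. Two experiments, each in duplicate; one-way ANOVA with Tukey's correction.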

Test [3] relates to Mycobacterium tuberculosis. The experiment in a line: Reversal of isoniazid resistance in Mycobacterium tuberculosis Erdman harboring frameshift mutation in KatG at amino acid 6 assessed as reduction in surviving bacteria by measuring reduction in colony forming units at 1 uM incubated for 13 days. Format: functional, organism-based. As to conditions: time 13.0 day.

In the case of `NNC(=O)c1ccncc1` [ISONIAZID], the Activity in test [1] is reported as 8.09 10^8CFU/ml.

With `O=C(O)C1CSc2c(C3CC3)c(-c3cc(-c4ccc5ccccc5c4)no3)cc(=O)n21.c1c[nH]cn1` (racemic), the result in test [2] was inactive. Besides, the outcome in test [3] was Active.

For `O=C(O)C1CSc2c(C3CC3)c(Cc3cccc4ccccc34)cc(=O)n21.c1c[nH]cn1` (racemic), the outcome in test [2] and in test [3] was inactive.
